Data published in ChEMBL document CHEMBL1124479, “N-[(arylmethoxy)phenyl] and N-[(arylmethoxy)naphthyl] sulfonamides: potent orally active leukotriene D4 antagonists of novel structure” (J Med Chem, 1989).
Activity calls are given as the source filed them. The calls are words filed in the database; no cut-off is given here.

Tested on: Rattus norvegicus
Assay: Compound at 100 mg/kg was administered intragastrically and tested in a rat carrageenan paw edema assay
Type: functional
Conditions: po, route intragastric

Row | Structure (SMILES) | inhibition in vivo at 100 mg/kg [%]
1 | O=S(=O)(Nc1cccc(OCc2ccc3ccccc3n2)c1)C(F)(F)F [RITOLUKAST] | 20

Tested on: Cavia porcellus
Assay: Inhibitory dose of the intraduodenally administered compound (10 min before giving agonist) that produced a 50% inhibition of ovalbumin induced bronchoconstriction in guinea pigs
Type: functional
Conditions: intraduodenal, read-out: ID50 (the source's name)
Procedure, shortened: (§1)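 Guinea pigs, intraduodenal dosing, with LTD4 or ovalbumin challenge. ID50 is the dose of antagonist giving 50% inhibition of the induced bronchoconstriction.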

Row | Structure (SMILES) | ED50 [mg/kg]
2 | O=S(=O)(Nc1cccc(OCc2ccc3ccccc3n2)c1)C(F)(F)F [RITOLUKAST] | 3

Tested on: Cavia porcellus
Assay: Inhibitory dose of the intragastrically administered compound (120 min before giving agonist) that produced a 50% inhibition of ovalbumin induced bronchoconstriction in guinea pigs
Type: functional
Conditions: po, read-out: ID50 (the source's name)
Procedure, shortened: (§2)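 Guinea pigs, awake, dosed intragastrically 120 min before agonist challenge (95 min before anesthetic). The LTD4 challenge was given intravenously; ovalbumin served as antigen. ID50 is the dose giving 50% inhibition of LTD4- or ovalbumin-induced bronchoconstriction.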

Row | Structure (SMILES) | ED50 [mg/kg]
3 | O=S(=O)(Nc1cccc(OCc2ccc3ccccc3n2)c1)C(F)(F)F [RITOLUKAST] | 0.6

Species on record: Cavia porcellus
Assay: Activity against leukotriene C4-induced contraction of guinea pig trachea, in the presence of glutathione
Conditions: not given

Row | Structure (SMILES) | Dose [µM]
4 | O=S(=O)(Nc1cccc(OCc2ccc3ccccc3n2)c1)C(F)(F)F [RITOLUKAST] | 30

Tested on: Cavia porcellus
Assay: Inhibitory dose of the intragastrically administered compound (120 min before giving agonist) that produced a 50% inhibition of leukotriene D4 induced bronchoconstriction in guinea pigs
Type: functional
Conditions: po, read-out: ID50 (the source's name)
Procedure, shortened: as §2

Row | Structure (SMILES) | ED50 [mg/kg]
5 | O=S(=O)(Nc1cccc(OCc2ccc3ccccc3n2)c1)C(F)(F)F [RITOLUKAST] | 0.1

Tested on: Mus musculus
Assay: Compound was administered intragastrically and tested in a mouse ear edema assay; Inactive
Type: functional, organism-based
Conditions: not given

Row | Structure (SMILES) | inhibition
6 | O=S(=O)(Nc1cccc(OCc2ccc3ccccc3n2)c1)C(F)(F)F [RITOLUKAST] | inactive

Tested on: Cavia porcellus
Assay: Inhibition of ovalbumin-induced bronchoconstriction when compound was administered perorally at a dose of 25 mg/kg in guinea pig
Type: functional
Conditions: route oral
Procedure, shortened: (§3)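 Single-dose screen in guinea pigs, with n animals per group. Significance versus control used a two-tailed Student's t test (p < 0.05), or one-way ANOVA with contrasts based on each treatment's difference from its own control mean.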

Row | Structure (SMILES) | inhibition in vivo at 25 mg/kg [%]
7 | O=S(=O)(Nc1cccc(SCc2ccc3ccccc3n2)c1)C(F)(F)F | 59
8 | O=S(=O)(Nc1cccc(OCc2ccc3ccccc3n2)c1)C(F)(F)F [RITOLUKAST] | 69

Tested on: Cavia porcellus
Assay: Inhibition of Leukotriene D4 induced bronchoconstriction when compound was administered perorally at a dose of 50 mg/kg in guinea pig
Type: functional
Conditions: route oral
Procedure, shortened: as §3

Row | Structure (SMILES) | inhibition in vivo at 50 mg/kg [%]
9 | CCCS(=O)(=O)Nc1cccc(OCc2nc3ccccc3n2C)c1 | 36
10 | O=C1CS(=O)(=O)Nc2cc(OCc3ccc4ccccc4n3)ccc21 | 3
11 | CCS(=O)(=O)Nc1ccc2ccc(OCc3ccc4ccccc4n3)cc2c1 | 34

Tested on: Cavia porcellus
Assay: Inhibition of ovalbumin-induced bronchoconstriction when compound was administered intraduodenally at a dose of 50 mg/kg in guinea pig
Type: functional
Conditions: route intraduodenal
Procedure, shortened: as §3

Row | Structure (SMILES) | inhibition in vivo at 50 mg/kg [%]
12 | CCCS(=O)(=O)Nc1cccc(OCc2nc3ccccc3n2C)c1 | 31
13 | CCCCS(=O)(=O)Nc1cccc(OCc2nc3ccccc3s2)c1 | 16
14 | CS(=O)(=O)Nc1cccc(OCc2nc3ccccc3s2)c1 | 44
15 | CCS(=O)(=O)Nc1cccc(OCc2cc3ccccc3s2)c1 | 4
16 | CCS(=O)(=O)Nc1cccc(OCc2nc3ccccc3n2C)c1 | 16
17 | CCCS(=O)(=O)Nc1cccc(OCc2nc3ccccc3s2)c1 | 18
18 | CCS(=O)(=O)Nc1cccc(OCc2ccc3ccccc3n2)c1 | 0
19 | CCCCS(=O)(=O)Nc1cccc(OCc2nc3ccccc3n2C)c1 | 8
20 | CCS(=O)(=O)Nc1ccc2ccc(OCc3ccc4ccccc4n3)cc2c1 | 20
21 | CCS(=O)(=O)Nc1cccc(OCc2nc3ccccc3s2)c1 | 35

Tested on: Cavia porcellus
Assay: Inhibition of Leukotriene D4 induced bronchoconstriction when compound was administered intraduodenally at a dose of 25 mg/kg in guinea pig
Conditions: not given

Row | Structure (SMILES) | inhibition [%]
22 | O=C1CS(=O)(=O)Nc2cc(OCc3ccc4ccccc4n3)ccc21 | 78
23 | O=S(=O)(Nc1cccc(OCc2nc3ccccc3s2)c1)C(F)(F)F | 94
24 | O=S(=O)(Nc1cccc(Oc2ccccn2)c1)C(F)(F)F | 11
25 | CN(C)S(=O)(=O)Nc1cccc(OCc2ccc3ccccc3n2)c1 | 11
26 | O=S(=O)(Nc1ccc(OCc2ccc3ccccc3n2)cc1)C(F)(F)F | 28
27 | Cc1ccc(S(=O)(=O)Nc2cccc(SCc3ccc4ccccc4n3)c2)cc1 | 10
28 | O=S(=O)(Nc1cccc(SCc2ccc3ccccc3n2)c1)C(F)(F)F | 85
29 | O=S(=O)(CC(F)(F)F)Nc1cccc(OCc2ccc3ccccc3n2)c1 | 100
30 | CCS(=O)(=O)Nc1cccc(OCc2cc3ccccc3s2)c1 | 13

Tested on: Cavia porcellus
Assay: Inhibition of Leukotriene D4 induced bronchoconstriction in guinea pig by 50 mg/kg i.d.
Conditions: at 50 mg/kg

Row | Structure (SMILES) | inhibition [%]
31 | CCCS(=O)(=O)Nc1cccc(OCc2nc3ccccc3n2C)c1 | 37
32 | CCCCS(=O)(=O)Nc1cccc(OCc2nc3ccccc3s2)c1 | 56
33 | CS(=O)(=O)Nc1cccc(OCc2nc3ccccc3s2)c1 | 60
34 | CCS(=O)(=O)Nc1cccc(OCc2nc3ccccc3n2C)c1 | 75
35 | CCCS(=O)(=O)Nc1cccc(OCc2nc3ccccc3s2)c1 | 48
36 | CCS(=O)(=O)Nc1cccc(OCc2ccc3ccccc3n2)c1 | 83
37 | CCCCS(=O)(=O)Nc1cccc(OCc2nc3ccccc3n2C)c1 | 2
38 | CCS(=O)(=O)Nc1ccc2ccc(OCc3ccc4ccccc4n3)cc2c1 | 91
39 | CCS(=O)(=O)Nc1cccc(OCc2nc3ccccc3s2)c1 | 41

Target: not listed separately
Assay: Binding studies using tritium-labelled leukotriene D4
Design: species or system Cavia porcellus
Conditions: not given

Row | Structure (SMILES) | Kd [µM]
40 | O=S(=O)(Nc1cccc(OCc2ccc3ccccc3n2)c1)C(F)(F)F [RITOLUKAST] | 0.035

Tested on: Cavia porcellus
Assay: Percentage inhibition of Leukotriene D4 when Compound was administered perorally at a dose of 50 mg/kg in guinea pig,
Type: functional
Conditions: route oral
Procedure, shortened: as §3

Row | Structure (SMILES) | inhibition in vivo at 50 mg/kg [%]
41 | CCS(=O)(=O)Nc1cccc(OCc2nc3ccccc3s2)c1 | 13

Target: T1, Polyunsaturated fatty acid 5-lipoxygenase (Rattus norvegicus, UniProt P12527)
T1 sequence (P12527 whole entry): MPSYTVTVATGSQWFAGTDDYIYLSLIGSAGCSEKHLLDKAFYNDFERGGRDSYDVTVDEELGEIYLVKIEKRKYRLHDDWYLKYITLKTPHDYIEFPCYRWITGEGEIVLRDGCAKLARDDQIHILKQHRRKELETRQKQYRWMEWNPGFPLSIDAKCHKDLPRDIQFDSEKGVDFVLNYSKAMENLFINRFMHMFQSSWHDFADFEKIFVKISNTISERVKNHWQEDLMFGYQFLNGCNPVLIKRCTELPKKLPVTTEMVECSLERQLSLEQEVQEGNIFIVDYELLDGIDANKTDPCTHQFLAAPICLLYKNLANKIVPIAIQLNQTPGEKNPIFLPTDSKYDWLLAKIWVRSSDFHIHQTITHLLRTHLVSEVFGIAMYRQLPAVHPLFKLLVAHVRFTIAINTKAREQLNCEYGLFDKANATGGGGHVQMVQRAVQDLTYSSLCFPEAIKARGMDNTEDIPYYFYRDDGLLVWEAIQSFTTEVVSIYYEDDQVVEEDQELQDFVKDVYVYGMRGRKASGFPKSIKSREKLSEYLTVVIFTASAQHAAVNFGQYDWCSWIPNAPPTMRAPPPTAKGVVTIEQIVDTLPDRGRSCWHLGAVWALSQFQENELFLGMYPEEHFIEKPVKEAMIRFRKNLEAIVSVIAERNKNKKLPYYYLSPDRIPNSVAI
Assay: Inhibitory concentration to inhibit 5-lipoxygenase in the rat
Conditions: not given
Procedure, shortened: (§4)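 Rat PMN assay, measuring 5-lipoxygenase and cyclooxygenase activity. IC50 values are in μM.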

Row | Structure (SMILES) | IC50 [µM]
42 | O=S(=O)(Nc1cccc(OCc2ccc3ccccc3n2)c1)C(F)(F)F [RITOLUKAST] | 4.6

Tested on: not listed separately
Assay: Dissociation constant was determined
Type: physicochemical
Conditions: not given
Procedure, shortened: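 Isolated guinea pig trachea pretreated with indomethacin and L-cysteine, then contracted with LTD4. Antagonism of the LTD4-induced contraction was expressed as a pKB value.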

Row | Structure (SMILES) | pKB
43 | O=S(=O)(Nc1cccc(OCc2ccc3ccccc3n2)c1)C(F)(F)F [RITOLUKAST] | 7.7

Tested on: Cavia porcellus
Assay: Inhibitory dose of the intraduodenally administered compound (10 min before giving agonist) that produced a 50% inhibition of leukotriene D4 induced bronchoconstriction in guinea pigs
Type: functional
Conditions: intraduodenal, read-out: ID50 (the source's name)
Procedure, shortened: as §1

Row | Structure (SMILES) | ED50 [mg/kg]
44 | O=S(=O)(Nc1cccc(OCc2ccc3ccccc3n2)c1)C(F)(F)F [RITOLUKAST] | 0.3

Tested on: Cavia porcellus
Assay: Inhibition of Leukotriene D4 induced bronchoconstriction when compound was administered perorally at a dose of 25 mg/kg in guinea pig
Type: functional
Conditions: route oral
Procedure, shortened: as §3

Row | Structure (SMILES) | inhibition in vivo at 25 mg/kg [%]
45 | O=S(=O)(Nc1cccc(SCc2ccc3ccccc3n2)c1)C(F)(F)F | 97
46 | O=S(=O)(Nc1cccc(OCc2ccc3ccccc3n2)c1)C(F)(F)F [RITOLUKAST] | 100

Target: T2, Cyclooxygenase (Rattus norvegicus, UniProt P35355+Q63921)
T2 sequence (P35355 whole entry): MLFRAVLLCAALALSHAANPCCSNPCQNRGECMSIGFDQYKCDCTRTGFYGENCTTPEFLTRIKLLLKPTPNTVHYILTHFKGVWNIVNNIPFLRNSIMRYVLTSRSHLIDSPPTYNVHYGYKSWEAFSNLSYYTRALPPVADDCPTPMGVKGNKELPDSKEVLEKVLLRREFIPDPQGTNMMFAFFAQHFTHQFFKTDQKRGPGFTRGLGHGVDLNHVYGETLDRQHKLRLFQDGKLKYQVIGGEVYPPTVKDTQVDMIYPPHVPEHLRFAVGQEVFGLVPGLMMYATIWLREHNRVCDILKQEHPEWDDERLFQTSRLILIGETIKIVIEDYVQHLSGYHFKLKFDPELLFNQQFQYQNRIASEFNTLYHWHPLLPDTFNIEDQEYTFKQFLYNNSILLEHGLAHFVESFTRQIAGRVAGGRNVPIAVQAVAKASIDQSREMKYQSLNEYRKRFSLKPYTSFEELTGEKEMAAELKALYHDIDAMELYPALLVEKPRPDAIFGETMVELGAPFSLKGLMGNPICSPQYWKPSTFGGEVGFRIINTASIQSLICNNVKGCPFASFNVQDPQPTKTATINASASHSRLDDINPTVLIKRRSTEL
T2 sequence (Q63921 whole entry): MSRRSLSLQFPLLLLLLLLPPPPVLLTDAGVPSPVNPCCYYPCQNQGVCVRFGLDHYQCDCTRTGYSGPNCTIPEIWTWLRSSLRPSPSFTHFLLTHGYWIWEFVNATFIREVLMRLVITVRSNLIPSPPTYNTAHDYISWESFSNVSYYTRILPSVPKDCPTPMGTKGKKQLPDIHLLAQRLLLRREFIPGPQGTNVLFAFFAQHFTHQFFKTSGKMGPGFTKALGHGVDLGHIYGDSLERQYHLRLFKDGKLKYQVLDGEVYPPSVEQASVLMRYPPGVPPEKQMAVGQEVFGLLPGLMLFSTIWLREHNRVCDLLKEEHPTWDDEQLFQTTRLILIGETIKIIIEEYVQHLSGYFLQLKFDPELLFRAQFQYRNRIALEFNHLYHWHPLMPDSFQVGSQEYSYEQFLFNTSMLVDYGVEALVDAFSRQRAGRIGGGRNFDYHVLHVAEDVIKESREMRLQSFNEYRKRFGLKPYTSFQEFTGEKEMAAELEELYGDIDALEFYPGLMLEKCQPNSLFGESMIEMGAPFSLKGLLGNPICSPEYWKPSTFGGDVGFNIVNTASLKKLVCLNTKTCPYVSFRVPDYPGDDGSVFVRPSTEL
Assay: Inhibitory concentration to inhibit Prostaglandin G/H synthase in the rat
Type: protein assay
Conditions: not given
Procedure, shortened: as §4

Row | Structure (SMILES) | IC50 [µM]
47 | O=S(=O)(Nc1cccc(OCc2ccc3ccccc3n2)c1)C(F)(F)F [RITOLUKAST] | 3.3

Tested on: Cavia porcellus
Assay: Inhibition of ovalbumin-induced bronchoconstriction when compound was administered perorally at a dose of 50 mg/kg in guinea pig
Type: functional
Conditions: route oral
Procedure, shortened: as §3

Row | Structure (SMILES) | inhibition in vivo at 50 mg/kg [%]
48 | CCCS(=O)(=O)Nc1cccc(OCc2nc3ccccc3n2C)c1 | 17
49 | CCS(=O)(=O)Nc1ccc2ccc(OCc3ccc4ccccc4n3)cc2c1 | 24
50 | CCS(=O)(=O)Nc1cccc(OCc2nc3ccccc3s2)c1 | 32

Tested on: Cavia porcellus
Assay: Inhibition of ovalbumin-induced bronchoconstriction when compound was administered intraduodenally at a dose of 10 mg/kg in guinea pig
Type: functional
Conditions: route intraduodenal
Procedure, shortened: as §3

Row | Structure (SMILES) | inhibition in vivo at 10 mg/kg [%]
51 | O=S(=O)(Nc1cccc(OCc2ccc3ccccc3n2)c1)C(F)(F)F [RITOLUKAST] | 73
